Experimental data as given in ChEMBL document CHEMBL1125014, “Synthesis and structure-activity relationships of new 9-N-alkyl derivatives of 9(S)-erythromycylamine” (1990).
In brackets after ≈: the same amount, converted by molar mass.

Experiments:
Haemophilus influenzae = test: MIC value was measured against haemophilus influenzae CL; type: functional
Mus musculus [1] = test: ED50 value was measured by sc administration against streptococcus pyogenes infection in mice (in vivo, in experiment 1); type: functional
How it was run: (§1)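 Infected mice were dosed orally or subcutaneously at 1 and 5 h postinfection, 0.25 mL of antibiotic solution in 10% aqueous ethanol per dose. Tartaric acid was added where needed for solubility. Several dose concentrations were tested to give the ED50.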

Mus musculus [2] = test: ED50 value was measured by sc administration against streptococcus pyogenes infection in mice (in vivo, in experiment 2); type: functional; how it was run: as §1
Mus musculus [3] = test: ED50 value was measured by po administration against streptococcus pyogenes infection in mice (in vivo, in experiment 1); type: functional; how it was run: as §1
Mus musculus [4] = test: ED50 value was measured by po administration against streptococcus pyogenes infection in mice (in vivo, in experiment 3); type: functional
Mus musculus [5] = test: ED50 value was measured by sc administration against staphylococcus aureus infection in mice (in vivo, in experiment 1); type: functional; how it was run: as §1
Mus musculus [6] = test: ED50 value was measured by sc administration against staphylococcus aureus infection in mice (in vivo, in experiment 2); type: functional; how it was run: as §1
Mus musculus [7] = test: ED50 value was measured by sc administration against staphylococcus aureus infection in mice (in vivo, in experiment 3); type: functional
Mus musculus [8] = test: ED50 value was measured by sc administration against streptococcus pneumoniae infection in mice (in vivo, in experiment 1); type: functional; how it was run: as §1
Mus musculus [9] = test: ED50 value was measured by sc administration against streptococcus pneumoniae infection in mice (in vivo, in experiment 3); type: functional
Staphylococcus aureus [10] = test: Effective dose against mice infected with Staphylococcus aureus after peroral administration (in vivo); type: functional; conditions: in Mus musculus, po
Streptococcus pneumoniae [11] = test: Effective dose against mice infected with streptococcus pneumoniae after peroral administration (in vivo); type: functional; conditions: in Mus musculus, po
Streptococcus pyogenes [12] = test: Effective dose against mice infected with streptococcus pyogenes after peroral administration (in vivo); type: functional; conditions: in Mus musculus, po
Mus musculus [13] = test: ED50 value was measured by po administration against staphylococcus aureus infection in mice (in vivo, in experiment 1); type: functional; how it was run: as §1
Mus musculus [14] = test: ED50 value was measured by po administration against staphylococcus aureus infection in mice (in vivo, in experiment 3); type: functional
Mus musculus [15] = test: ED50 value was measured by po administration against streptococcus pneumoniae infection in mice (in vivo, in experiment 1); type: functional; how it was run: as §1
Mus musculus [16] = test: ED50 value was measured by po administration against streptococcus pneumoniae infection in mice (in vivo, in experiment 3); type: functional
Mus musculus [17] = test: Plasma concentration in mice was determined by oral administration, 20 mg/kg at 1 h; type: functional, organism-based; set-up: dose 20 mg/kg
How it was run: (§2)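 Mice given 20 mg/kg orally or subcutaneously; peripheral plasma sampled at 5, 20 and 40 min and at 1, 2 and 4 h after dosing. Microbiological assay used Micrococcus luteus seeded in Antibiotic Medium 1, with zone sizes converted by the compound's own standard curve. Each value is the average of five mice per time point.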

Mus musculus [18] = test: Plasma concentration in mice was determined by subcutaneous administration, 20 mg/kg at 1 hr; type: functional, organism-based; set-up: dose 20 mg/kg; how it was run: as §2
Mus musculus [19] = test: Plasma concentration in mice was determined by subcutaneous administration, 20 mg/kg at 20 min; type: functional, organism-based; set-up: dose 20 mg/kg; how it was run: as §2
Mus musculus [20] = test: Plasma concentration in mice was determined by subcutaneous administration, 20 mg/kg at 40 min; type: functional, organism-based; set-up: dose 20 mg/kg; how it was run: as §2
Mus musculus [21] = test: Plasma concentration in mice was determined by subcutaneous administration, 20 mg/kg at 4 hr; type: functional, organism-based; set-up: dose 20 mg/kg; how it was run: as §2
Mus musculus [22] = test: Plasma concentration in mice was determined by subcutaneous administration, 20 mg/kg at 5 min; type: functional, organism-based; set-up: dose 20 mg/kg; how it was run: as §2
Rattus norvegicus [23] = species on record: Rattus norvegicus; test: Fluid concentration in kidney tissue was determined in rats at 1 h; type: functional
How it was run: (§3)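 Rats were gavaged at 20 mg/kg and tissues sampled 0.5–6 h after dosing. Drug was assayed microbiologically with Micrococcus luteus seeded in Antibiotic Media 1. Zone sizes were read against each compound's own standard curve. Values are the mean of three rats per time point, in μg/g.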

Rattus norvegicus [24] = species on record: Rattus norvegicus; test: Fluid concentration in liver tissue was determined in rats at 0.5 h; type: functional; how it was run: as §3
Rattus norvegicus [25] = species on record: Rattus norvegicus; test: Fluid concentration in liver tissue was determined in rats at 1 h; type: functional
How it was run: (§4)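 Rats dosed by gavage at 20 mg/kg; lung, liver, kidney, urine and serum sampled at 0.5, 1, 2, 4 and 6 h after dosing. Antibiotic measured by microbiological assay with Micrococcus luteus seeded in Antibiotic Medium 1. Zone sizes were read against the standard curve for the same compound. Each value is the average of three rats per time point.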

Rattus norvegicus [26] = species on record: Rattus norvegicus; test: Fluid concentration in lung tissue was determined in rats at 0.5 h; type: functional; how it was run: as §4
Rattus norvegicus [27] = species on record: Rattus norvegicus; test: Fluid concentration in lung tissue was determined in rats at 1 h; type: functional; how it was run: as §4
Rattus norvegicus [28] = species on record: Rattus norvegicus; test: Fluid concentration in lung tissue was determined in rats at 2 h; type: functional; how it was run: as §4
Rattus norvegicus [29] = species on record: Rattus norvegicus; test: Fluid concentration in lung tissue was determined in rats at 4 h; type: functional; how it was run: as §4
Rattus norvegicus [30] = species on record: Rattus norvegicus; test: Fluid concentration in lung tissue was determined in rats at 6 h; type: functional; how it was run: as §4
Rattus norvegicus [31] = test: Plasma concentration in rats was determined by subcutaneous administration, 20 mg/kg at 20 min; type: functional, organism-based; set-up: dose 20 mg/kg
How it was run: (§5)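 Peripheral plasma antibiotic levels in rats given 20 mg/kg orally or subcutaneously. Plasma was sampled at timed points after dosing. Levels were measured by microbiological agar assay with Micrococcus luteus seeded in Antibiotic Media 1, reading zone sizes, and were calculated from a standard curve for the appropriate compound. Each value is the average of three rats per time point, in μg/mL.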

Rattus norvegicus [32] = test: Plasma concentration in rats was determined by oral administration, 20 mg/kg at 40 min; type: functional, organism-based; set-up: dose 20 mg/kg; how it was run: as §5
Streptococcus pneumoniae [33] = test: MIC value measured against streptococcus pneumoniae Park1; type: functional
Staphylococcus aureus [34] = test: MIC value measured against staphylococcus aureus X1; type: functional
Streptococcus pyogenes [35] = test: MIC value measured against streptococcus pyogenes C203; type: functional
Mus musculus [36] = test: Plasma concentration in mice was determined by subcutaneous administration, 20 mg/kg at 2 hr; type: functional, organism-based; set-up: dose 20 mg/kg; how it was run: as §2
[37] = test system: Staphylococcus epidermidis; test: microbe, parasite or virus in culture; type: functional
Rattus norvegicus [38] = species on record: Rattus norvegicus
Rattus norvegicus [39] = species on record: Rattus norvegicus; remark: listed apart in the source
Rattus norvegicus [40] = species on record: Rattus norvegicus; remark: listed apart in the source
Rattus norvegicus [41] = species on record: Rattus norvegicus; remark: listed apart in the source

CCCN[C@@H]1[C@H](C)[C@@H](O)[C@](C)(O)[C@@H](CC)OC(=O)[C@H](C)[C@@H](OC2CC(C)(OC)C(O)C(C)O2)[C@H](C)[C@@H](OC2OC(C)CC(N(C)C)C2O)[C@](C)(O)C[C@H]1C (some centres not stated)
MIC (Haemophilus influenzae): 0.5 µg/mL (≈ 0.643 µM)
ED50 (Mus musculus [1]): 1.7 mg/kg
ED50 (Mus musculus [2]): 1.4 mg/kg
ED50 (Mus musculus [3]): 9 mg/kg
ED50 (Mus musculus [4]): 6 mg/kg
ED50 (Mus musculus [5]): 4.7 mg/kg
ED50 (Mus musculus [6]): 2.1 mg/kg
ED50 (Mus musculus [7]): 6.1 mg/kg
ED50 (Mus musculus [8]): 1.6 mg/kg
ED50 (Mus musculus [9]): 1.8 mg/kg
ED50 (Staphylococcus aureus [10]): 12 mg/kg
ED50 (Streptococcus pneumoniae [11]): 7 mg/kg
ED50 (Streptococcus pyogenes [12]): 3 mg/kg
ED50 (Mus musculus [13]): 19 mg/kg
ED50 (Mus musculus [14]): 13 mg/kg
ED50 (Mus musculus [15]): 14 mg/kg
ED50 (Mus musculus [16]): 6 mg/kg
Plasma concentration (Mus musculus [17]): 0.08 µg/mL
Plasma concentration (Mus musculus [18]): 0.39 µg/mL
Plasma concentration (Mus musculus [19]): 0.75 µg/mL
Plasma concentration (Mus musculus [20]): 0.47 µg/mL
Plasma concentration (Mus musculus [21]): 0.06 µg/mL
Plasma concentration (Mus musculus [22]): 1.58 µg/mL
Activity (Rattus norvegicus [23]): 0.31 µg/mL
Activity (Rattus norvegicus [24]): 0.08 µg/mL
Activity (Rattus norvegicus [25]): 0.17 µg/mL
Activity (Rattus norvegicus [26]): 0.31 µg/mL
Activity (Rattus norvegicus [27]): 2.25 µg/mL
Activity (Rattus norvegicus [28]): 4.9 µg/mL
Activity (Rattus norvegicus [29]): 5.46 µg/mL
Activity (Rattus norvegicus [30]): 5.08 µg/mL
Plasma concentration (Rattus norvegicus [31]): 0.07 µg/mL
Plasma concentration (Rattus norvegicus [32]): 0.01 µg/mL
MIC (Streptococcus pneumoniae [33]): 0.015 µg/mL (≈ 0.0193 µM)
MIC (Staphylococcus aureus [34]): 0.25 µg/mL (≈ 0.322 µM)
MIC (Streptococcus pyogenes [35]): 0.03 µg/mL (≈ 0.0386 µM)
Plasma concentration (Mus musculus [36]): 0.11 µg/mL
MIC [37]: 0.12 µg/mL (≈ 0.154 µM)
Plasma concentration (Rattus norvegicus [38]): 0.28 µg/mL
Plasma concentration (Rattus norvegicus [39]): 0.08 µg/mL
Plasma concentration (Rattus norvegicus [40]): 0.08 µg/mL
Plasma concentration (Rattus norvegicus [41]): 0.04 µg/mL
